Each block holds one molecule with its values, some of them ahead of it. Where a SMILES comes first, the peptide text is derived from it. The star is where a group is joined. X1 = O=C(NCCCN*)c1ccc(-c2n[nH]c3ccccc23)cc1
Tests used:
JNK1 = JNK1 (Homo sapiens, UniProt P45983); type: biochemical; conditions: for IC50: read-out: Kinase Inhibition IC50, JNK1 phosphorylation of ATF2, TR-FRET
NONcNZO10/LtJ mice = assay: Glucose tolerance test in type 2 diabetes mouse model; type: in vivo; conditions: 25 mg/kg i.p. daily, 26-week-old NONcNZO10/LtJ mice, 2 g/kg D-glucose i.p.
Outline: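 Male 26-week-old NONcNZO10/LtJ mice, glucose intolerant, received test compound daily by i.p. injection alongside vehicle-treated controls. After a 16 h fast, mice were given D-glucose i.p. Blood was sampled at set time points and glucose read with a hand-held meter. Treated and vehicle groups were compared by two-way ANOVA using all measurements.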

GST-JNK1 = GST-JNK1 (UniProt P45983 1-427); assay: DELFIA
Sequence of GST-JNK1 (P45983 whole entry): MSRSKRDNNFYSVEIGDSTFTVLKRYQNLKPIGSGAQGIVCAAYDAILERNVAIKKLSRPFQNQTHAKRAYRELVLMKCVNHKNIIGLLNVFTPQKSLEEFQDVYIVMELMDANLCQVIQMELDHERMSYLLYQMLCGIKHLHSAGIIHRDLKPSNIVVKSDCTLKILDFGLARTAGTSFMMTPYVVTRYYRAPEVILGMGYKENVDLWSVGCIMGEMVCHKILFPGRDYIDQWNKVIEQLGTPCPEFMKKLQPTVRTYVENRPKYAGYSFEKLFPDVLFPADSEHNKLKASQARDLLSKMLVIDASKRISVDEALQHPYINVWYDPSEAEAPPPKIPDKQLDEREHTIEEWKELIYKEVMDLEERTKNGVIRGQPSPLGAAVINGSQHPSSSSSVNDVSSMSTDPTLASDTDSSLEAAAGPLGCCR

Sequence of JNK1 (P45983 whole entry): as above

Molecule: Ac-tdqsrpvqpflnlttprrprpprrrqrrkkrg-OH (Ac-TDQSRPVQPFLNLTTPRRPRPPRRRQRRKKRG-OH; also: lowercase letters in name, meaning not given here) [compound 11]
IC50 (JNK1): > 50 µM
glucose tolerance / restoring normoglycemia (NONcNZO10/LtJ mice): observed shortcoming

improvement of kinase inhibition properties compared with 20 (JNK1; 9 versus 20, Figure 1e): over 100 fold
IC50 (JNK1): 0.0007 µM
Molecule: CC(C)CC(NC(=O)C(CC(N)=O)NC(=O)C(CC(C)C)NC(=O)C(NC(=O)C(NC(=O)C1CCCN1C(=O)C(N)CCCNC(=N)N)C(C)O)C(C)O)C(=O)NCC(=O)NCC(=O)NCCCNC(=O)c1ccc(-c2n[nH]c3ccccc23)cc1 (centres unmarked) [compound 9] (H-RPTTLNLGG-X1; configuration not given here)

IC50 (GST-JNK1): 4.5 µM
B1: 10 (Ac-RPTTLNL-OH) (peptide)
peptide: Ac-RPTTLNL-OH
